Reference: ChEMBL document CHEMBL1649317, “Acquisition of a transposon encoding extended-spectrum beta-lactamase SHV-12 by Pseudomonas aeruginosa isolates during the clinical course of a burn patient” (2010)
Values after ≈ are worked out from the molar mass of the structure shown.

Key:
Pseudomonas aeruginosa [1] = test: Antimicrobial activity against SHV-12 ESBL producing Pseudomonas aeruginosa isolate 2205 isolated from burn patient by broth microdilution method; format: functional
Method in brief: (§1)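 MICs were determined by broth microdilution following the CLSI proposal. For clavulanic acid combinations, clavulanate was held at a fixed concentration. The seven isolates came from a single burn patient over the clinical course. P072204 was taken from sputum; all others were taken from burn sites. Isolates were typed by PCR for blaSHV and IS26.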

Pseudomonas aeruginosa [2] = test: Antimicrobial activity against SHV-12 ESBL producing Pseudomonas aeruginosa isolate 2206 isolated from burn patient by broth microdilution method; format: functional; method in brief: as §1
Pseudomonas aeruginosa [3] = test: Antimicrobial activity against SHV-12 ESBL producing Pseudomonas aeruginosa isolate 2207 isolated from burn patient by broth microdilution method; format: functional; method in brief: as §1
Pseudomonas aeruginosa [4] = test: Antimicrobial activity against SHV-12 ESBL producing Pseudomonas aeruginosa isolate 2201 isolated from burn patient by broth microdilution method; format: functional; method in brief: as §1
Pseudomonas aeruginosa [5] = test: Antimicrobial activity against SHV-12 ESBL producing Pseudomonas aeruginosa isolate 2202 isolated from burn patient by broth microdilution method; format: functional; method in brief: as §1
Pseudomonas aeruginosa [6] = test: Antimicrobial activity against SHV-12 ESBL producing Pseudomonas aeruginosa isolate 2203 isolated from burn patient by broth microdilution method; format: functional; method in brief: as §1
Pseudomonas aeruginosa [7] = test: Antimicrobial activity against SHV-12 ESBL producing Pseudomonas aeruginosa isolate 2204 isolated from burn patient by broth microdilution method; format: functional; method in brief: as §1
Pseudomonas aeruginosa [8] = test: Antimicrobial activity against SHV-12 ESBL producing Pseudomonas aeruginosa isolate 2201 isolated from burn patient by broth microdilution method in presence of beta-lactamase inhibitor clavulanic acid; format: functional
Pseudomonas aeruginosa [9] = test: Antimicrobial activity against SHV-12 ESBL producing Pseudomonas aeruginosa isolate 2205 isolated from burn patient by broth microdilution method in presence of beta-lactamase inhibitor clavulanic acid; format: functional
Pseudomonas aeruginosa [10] = test: Antimicrobial activity against SHV-12 ESBL producing Pseudomonas aeruginosa isolate 2206 isolated from burn patient by broth microdilution method in presence of beta-lactamase inhibitor clavulanic acid; format: functional
Pseudomonas aeruginosa [11] = test: Antimicrobial activity against SHV-12 ESBL producing Pseudomonas aeruginosa isolate 2207 isolated from burn patient by broth microdilution method in presence of beta-lactamase inhibitor clavulanic acid; format: functional
Pseudomonas aeruginosa [12] = test: Antimicrobial activity against SHV-12 ESBL non-producing Pseudomonas aeruginosa isolate 2202 isolated from burn patient by broth microdilution method in presence of beta-lactamase inhibitor clavulanic acid
Pseudomonas aeruginosa [13] = test: Antimicrobial activity against SHV-12 ESBL non-producing Pseudomonas aeruginosa isolate 2203 isolated from burn patient by broth microdilution method in presence of beta-lactamase inhibitor clavulanic acid
Pseudomonas aeruginosa [14] = test: Antimicrobial activity against SHV-12 ESBL non-producing Pseudomonas aeruginosa isolate 2204 isolated from burn patient by broth microdilution method in presence of beta-lactamase inhibitor clavulanic acid

## CO/N=C(\C(=O)N[C@@H]1C(=O)N2C(C(=O)[O-])=C(C[N+]3(C)CCCC3)CS[C@H]12)c1csc(N)n1
Pseudomonas aeruginosa [1]
  MIC: 256 µg/mL (≈ 533 µM)
Pseudomonas aeruginosa [2]
  MIC: 512 µg/mL (≈ 1070 µM)
Pseudomonas aeruginosa [3]
  MIC: 512 µg/mL (≈ 1070 µM)

## NCC[C@H](O)C(=O)N[C@@H]1C[C@H](N)[C@@H](O[C@H]2O[C@H](CN)[C@@H](O)[C@H](O)[C@H]2O)[C@H](O)[C@H]1O[C@H]1O[C@H](CO)[C@@H](O)[C@H](N)[C@H]1O [AMIKACIN]
Pseudomonas aeruginosa [4]
  MIC: 4 µg/mL (≈ 6.83 µM)
Pseudomonas aeruginosa [5]
  MIC: 4 µg/mL (≈ 6.83 µM)
Pseudomonas aeruginosa [6]
  MIC: 4 µg/mL (≈ 6.83 µM)
Pseudomonas aeruginosa [7]
  MIC: 4 µg/mL (≈ 6.83 µM)
Pseudomonas aeruginosa [1]
  MIC: 128 µg/mL (≈ 219 µM)
Pseudomonas aeruginosa [2]
  MIC: 128 µg/mL (≈ 219 µM)
Pseudomonas aeruginosa [3]
  MIC: 128 µg/mL (≈ 219 µM)

## C[C@H]1[C@H](NC(=O)/C(=N\OC(C)(C)C(=O)O)c2csc(N)n2)C(=O)N1S(=O)(=O)O [AZTREONAM]
Pseudomonas aeruginosa [1]
  MIC: 512 µg/mL (≈ 1180 µM)
Pseudomonas aeruginosa [2]
  MIC: 512 µg/mL (≈ 1180 µM)
Pseudomonas aeruginosa [3]
  MIC: 512 µg/mL (≈ 1180 µM)

## CO/N=C(\C(=O)N[C@@H]1C(=O)N2C(C(=O)O)=C(COC(C)=O)CS[C@H]12)c1csc(N)n1 [CEFOTAXIME]
Pseudomonas aeruginosa [4]
  MIC: 16 µg/mL (≈ 35.1 µM)
Pseudomonas aeruginosa [5]
  MIC: 256 µg/mL (≈ 562 µM)
Pseudomonas aeruginosa [6]
  MIC: 128 µg/mL (≈ 281 µM)
Pseudomonas aeruginosa [7]
  MIC: 64 µg/mL (≈ 141 µM)
Pseudomonas aeruginosa [1]
  MIC: 512 µg/mL (≈ 1120 µM)
Pseudomonas aeruginosa [2]
  MIC: 512 µg/mL (≈ 1120 µM)
Pseudomonas aeruginosa [3]
  MIC: 512 µg/mL (≈ 1120 µM)
Pseudomonas aeruginosa [8]
  MIC: 16 µg/mL
Pseudomonas aeruginosa [9]
  MIC: 64 µg/mL
Pseudomonas aeruginosa [10]
  MIC: 64 µg/mL
Pseudomonas aeruginosa [11]
  MIC: 64 µg/mL
Pseudomonas aeruginosa [12]
  MIC: 256 µg/mL
Pseudomonas aeruginosa [13]
  MIC: 128 µg/mL
Pseudomonas aeruginosa [14]
  MIC: 64 µg/mL

## CC(C)(O/N=C(\C(=O)N[C@@H]1C(=O)N2C(C(=O)[O-])=C(C[n+]3ccccc3)CS[C@H]12)c1csc(N)n1)C(=O)O [CEFTAZIDIME]
Pseudomonas aeruginosa [4]
  MIC: 2 µg/mL (≈ 3.66 µM)
Pseudomonas aeruginosa [5]
  MIC: 16 µg/mL (≈ 29.3 µM)
Pseudomonas aeruginosa [6]
  MIC: 8 µg/mL (≈ 14.6 µM)
Pseudomonas aeruginosa [7]
  MIC: 4 µg/mL (≈ 7.32 µM)
Pseudomonas aeruginosa [1]
  MIC: 512 µg/mL (≈ 937 µM)
Pseudomonas aeruginosa [2]
  MIC: 512 µg/mL (≈ 937 µM)
Pseudomonas aeruginosa [3]
  MIC: 512 µg/mL (≈ 937 µM)
Pseudomonas aeruginosa [8]
  MIC: 2 µg/mL
Pseudomonas aeruginosa [9]
  MIC: 16 µg/mL
Pseudomonas aeruginosa [10]
  MIC: 16 µg/mL
Pseudomonas aeruginosa [11]
  MIC: 16 µg/mL
Pseudomonas aeruginosa [12]
  MIC: 16 µg/mL
Pseudomonas aeruginosa [13]
  MIC: 8 µg/mL
Pseudomonas aeruginosa [14]
  MIC: 4 µg/mL

## CCN1CCN(C(=O)N[C@@H](C(=O)N[C@@H]2C(=O)N3[C@@H]2SC(C)(C)[C@@H]3C(=O)O)c2ccccc2)C(=O)C1=O [PIPERACILLIN]
Pseudomonas aeruginosa [4]
  MIC: 16 µg/mL (≈ 30.9 µM)
Pseudomonas aeruginosa [5]
  MIC: 32 µg/mL (≈ 61.8 µM)
Pseudomonas aeruginosa [6]
  MIC: 16 µg/mL (≈ 30.9 µM)
Pseudomonas aeruginosa [7]
  MIC: 16 µg/mL (≈ 30.9 µM)
Pseudomonas aeruginosa [1]
  MIC: 256 µg/mL (≈ 495 µM)
Pseudomonas aeruginosa [2]
  MIC: 512 µg/mL (≈ 989 µM)
Pseudomonas aeruginosa [3]
  MIC: 512 µg/mL (≈ 989 µM)
Pseudomonas aeruginosa [8]
  MIC: 16 µg/mL
Pseudomonas aeruginosa [9]
  MIC: 128 µg/mL
Pseudomonas aeruginosa [10]
  MIC: 256 µg/mL
Pseudomonas aeruginosa [11]
  MIC: 256 µg/mL
Pseudomonas aeruginosa [12]
  MIC: 32 µg/mL
Pseudomonas aeruginosa [13]
  MIC: 16 µg/mL
Pseudomonas aeruginosa [14]
  MIC: 16 µg/mL

## CC1(C)S[C@@H]2[C@H](NC(=O)[C@H](C(=O)O)c3ccsc3)C(=O)N2[C@H]1C(=O)O [TICARCILLIN]
Pseudomonas aeruginosa [4]
  MIC: 16 µg/mL (≈ 41.6 µM)
Pseudomonas aeruginosa [5]
  MIC: 32 µg/mL (≈ 83.2 µM)
Pseudomonas aeruginosa [6]
  MIC: 32 µg/mL (≈ 83.2 µM)
Pseudomonas aeruginosa [7]
  MIC: 64 µg/mL (≈ 166 µM)
Pseudomonas aeruginosa [1]
  MIC: > 512 µg/mL
Pseudomonas aeruginosa [2]
  MIC: > 512 µg/mL
Pseudomonas aeruginosa [3]
  MIC: > 512 µg/mL
Pseudomonas aeruginosa [8]
  MIC: 16 µg/mL
Pseudomonas aeruginosa [9]
  MIC: > 512 µg/mL
Pseudomonas aeruginosa [10]
  MIC: > 512 µg/mL
Pseudomonas aeruginosa [11]
  MIC: > 512 µg/mL
Pseudomonas aeruginosa [12]
  MIC: 32 µg/mL
Pseudomonas aeruginosa [13]
  MIC: 32 µg/mL
Pseudomonas aeruginosa [14]
  MIC: 64 µg/mL
